According to ChEMBL document CHEMBL4414626, “Structure-Guided Enhancement of Selectivity of Chemical Probe Inhibitors Targeting Bacterial Seryl-tRNA Synthetase” (J Med Chem, 2019):
pIC50, pKd: −log10 of the molar value. The source made the active and inactive calls. The rule behind the calls is not given here.

What was measured:
[1] = system: Escherichia coli; test: Antibacterial activity against Escherichia coli ATCC 25922 assessed as reduction in bacterial growth incubated for 18 to 20 hrs by broth microdilution assay; assay type: functional
[2] = system: Staphylococcus aureus; test: Antibacterial activity against Staphylococcus aureus ATCC 25923 assessed as reduction in bacterial growth incubated for 18 to 20 hrs by broth microdilution assay; assay type: functional
[3] = Solubility of the compound in HEPES buffer in presence of human N-terminal polyHis-tagged SerRS expressed in Escherichia coli BL21 (DE3) at 1000 uM; assay type: physicochemical
[4] = Selectivity index, ratio of IC50 for human N-terminal polyHis-tagged SerRS expressed in Escherichia coli BL21 (DE3) to IC50 for C-terminal His10-tagged Escherichia coli B ER2560 SerRS expressed in Lemo21(DE3)
[5] = Selectivity index, ratio of IC50 for human N-terminal polyHis-tagged SerRS expressed in Escherichia coli BL21 (DE3) to IC50 for C-terminal His10-tagged Staphylococcus aureus seg50 SerRS expressed in Lemo21(DE3)
[6] = biological target: T1, Serine--tRNA ligase (Escherichia coli (strain K12), UniProt P0A8L1); test: Binding affinity to C-terminal His10-tagged Escherichia coli B ER2560 SerRS expressed in Lemo21(DE3) SerRS assessed as dissociation constant by isothermal titration calorimetry
T1 sequence (P0A8L1 whole entry): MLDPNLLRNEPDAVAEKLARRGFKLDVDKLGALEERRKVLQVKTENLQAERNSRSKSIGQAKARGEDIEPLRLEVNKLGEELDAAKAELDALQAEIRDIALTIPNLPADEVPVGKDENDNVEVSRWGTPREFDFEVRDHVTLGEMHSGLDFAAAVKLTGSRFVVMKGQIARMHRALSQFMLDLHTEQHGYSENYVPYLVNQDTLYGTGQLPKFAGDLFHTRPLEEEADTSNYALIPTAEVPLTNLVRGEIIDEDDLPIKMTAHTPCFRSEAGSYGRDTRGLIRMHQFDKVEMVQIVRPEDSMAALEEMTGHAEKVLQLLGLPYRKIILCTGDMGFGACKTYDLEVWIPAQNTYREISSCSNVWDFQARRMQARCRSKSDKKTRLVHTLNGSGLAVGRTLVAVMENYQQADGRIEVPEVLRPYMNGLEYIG

[7] = biological target: Serine--tRNA ligase (Escherichia coli (strain K12)) (UniProt P0A8L1); test: Binding affinity to C-terminal His10-tagged Escherichia coli B ER2560 SerRS expressed in Lemo21(DE3) SerRS assessed as binding stoichiometry at 2:1 ratio of compound to protein by isothermal titration calorimetry
Chain of Serine--tRNA ligase (Escherichia coli (strain K12)) (P0A8L1 whole entry, looked up): as the sequence (P0A8L1 whole entry) above
In short: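 E. coli SerRS was purified by gel filtration and dialysed overnight at 4 °C into 20 mM Tris-HCl pH 7.5, 200 mM NaCl. Ligands were made up in the same buffer and all solutions degassed. ITC ran at 25 °C: 7 µM protein in the cell was titrated with 140 µM ligand by 2 µl then 26 × 10 µl injections (20 s each, 120 s apart). Stoichiometry N came from iterative isotherm fitting; runs were in triplicate.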

[8] = biological target: T1, Serine--tRNA ligase; test: Binding affinity to C-terminal His10-tagged Escherichia coli B ER2560 SerRS expressed in Lemo21(DE3) SerRS assessed as affinity constant for first binding site by isothermal titration calorimetry
[9] = biological target: T1, Serine--tRNA ligase; test: Binding affinity to C-terminal His10-tagged Escherichia coli B ER2560 SerRS expressed in Lemo21(DE3) SerRS assessed as affinity constant for second binding site by isothermal titration calorimetry
[10] = biological target: T1, Serine--tRNA ligase; test: Inhibition of C-terminal His10-tagged Escherichia coli B ER2560 SerRS expressed in Lemo21(DE3) using Ap4A as substrate in presence of serine by leuconostoc mesenteroides hexokinase/glucose 6-Phosphate dehydrogenase coupled UV-visible spectrophotometry
In short: (§1)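 Continuous coupled spectrophotometric assay of the adenylate formation step with thrombin-cleaved, gel-filtered SerRS. Buffer is 50 mM HEPES pH 7.6 with 10 mM MgCl2, 50 mM KCl, 1 mM DTT and 10% DMSO. It also holds 10 mM glucose, 0.5 mM NADP+, yeast hexokinase and L. mesenteroides G6PDH. IC50 by non-linear regression.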

[11] = biological target: Serine--tRNA ligase (Staphylococcus aureus (strain NCTC 8325 / PS 47), UniProt P95689); test: Inhibition of C-terminal His10-tagged Staphylococcus aureus seg50 SerRS expressed in Lemo21(DE3) using Ap4A as substrate in presence of serine by leuconostoc mesenteroides hexokinase/glucose 6-Phosphate dehydrogenase coupled UV-visible spectrophotometry; in short: as §1
Chain of Serine--tRNA ligase (Staphylococcus aureus (strain NCTC 8325 / PS 47), UniProt P95689) (P95689 whole entry): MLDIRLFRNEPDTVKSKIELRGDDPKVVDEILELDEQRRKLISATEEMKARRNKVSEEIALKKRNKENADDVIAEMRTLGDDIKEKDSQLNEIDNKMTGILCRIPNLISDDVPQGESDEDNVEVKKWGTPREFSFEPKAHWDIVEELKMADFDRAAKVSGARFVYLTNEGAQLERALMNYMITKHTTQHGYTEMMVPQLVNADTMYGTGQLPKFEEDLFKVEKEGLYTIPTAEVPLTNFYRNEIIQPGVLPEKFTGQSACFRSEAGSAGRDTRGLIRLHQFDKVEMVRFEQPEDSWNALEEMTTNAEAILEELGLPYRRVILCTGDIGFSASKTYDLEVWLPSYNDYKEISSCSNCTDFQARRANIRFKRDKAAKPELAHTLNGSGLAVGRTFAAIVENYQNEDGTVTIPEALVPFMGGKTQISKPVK

Row | SMILES | MIC [1] | MIC [2] | further results
1 | Nc1nc(-c2ccco2)nc2c1ncn2[C@@H]1O[C@H](COS(=O)(=O)NC(=O)[C@@H](N)CO)[C@@H](O)[C@H]1O | > 256 µg/mL | > 256 µg/mL | 
2 | Nc1nc(Cl)nc2c1ncn2[C@@H]1O[C@H](COS(=O)(=O)NC(=O)[C@@H](N)CO)[C@@H](O)[C@H]1O | > 256 µg/mL | > 256 µg/mL | 
3 | C/C=C/c1nc(N)c2ncn([C@@H]3O[C@H](COS(=O)(=O)NC(=O)[C@@H](N)CO)[C@@H](O)[C@H]3O)c2n1 | > 256 µg/mL | > 256 µg/mL | 
4 | Nc1nc(-c2ccsc2)nc2c1ncn2[C@@H]1O[C@H](COS(=O)(=O)NC(=O)[C@@H](N)CO)[C@@H](O)[C@H]1O | > 256 µg/mL | > 256 µg/mL | solubility [3]: Insoluble
5 | Nc1nc(I)nc2c1ncn2[C@@H]1O[C@H](COS(=O)(=O)NC(=O)[C@@H](N)CO)[C@@H](O)[C@H]1O | > 256 µg/mL | > 256 µg/mL | 
6 | Nc1ncnc2c1ncn2[C@@H]1O[C@H](COS(=O)(=O)NC(=O)[C@@H](N)CO)[C@@H](O)[C@H]1O | > 256 µg/mL | > 256 µg/mL | Ratio IC50 [4]: 10; Ratio IC50 [5]: 10; pKd [6]: 8.90; Activity [7]: Active
7 | Nc1nc(-c2cccnc2)nc2c1ncn2[C@@H]1O[C@H](COS(=O)(=O)NC(=O)[C@@H](N)CO)[C@@H](O)[C@H]1O | > 256 µg/mL | > 256 µg/mL | pKd [6]: 5.72 to 6.54; pKd [8]: 6.54; pKd [9]: 5.72; solubility [3]: Insoluble; Activity [7]: Active
8 | CC1(C)O[C@@H]2[C@H](O1)[C@@H](CO)O[C@H]2n1cnc2c(N)nc(I)nc21 |  |  | pIC50 [10]: 3.55; pIC50 [11]: 3.64
9 | Nc1nc(-c2ccccc2)nc2c1ncn2[C@@H]1O[C@H](COS(=O)(=O)NC(=O)[C@@H](N)CO)[C@@H](O)[C@H]1O | > 256 µg/mL | > 256 µg/mL | 
